Reference: ChEMBL document CHEMBL2413009, “Synthesis and structure activity relationship of imidazo[1,2-a]pyridine-8-carboxamides as a novel antimycobacterial lead series” (Bioorg Med Chem Lett, 2013)
Values after ≈ are worked out from the molar mass of the structure shown.

What was measured:
[1] = system: Mycobacterium tuberculosis; test: Antimycobacterial activity against Mycobacterium tuberculosis H37Rv ATCC 27294 after 7 days by broth microdilution method; type: functional; conditions: H37Rv ATCC 27294, 168 h
[2] = Aqueous solubility of the compound in 0.1 M sodium phosphate buffer at pH 7.4 after 24 hrs; type: physicochemical
[3] = Fraction unbound in mouse plasma after 5 hrs by rapid equilibrium dialysis method; type: ADME, cell-free
[4] = Intrinsic clearance in mouse microsomes; type: ADME, Microsome
[5] = Fraction unbound in human plasma after 5 hrs by rapid equilibrium dialysis method; type: ADME, cell-free
[6] = Intrinsic clearance in human microsomes; type: ADME, Microsome
Procedure, shortened: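 Intrinsic clearance was measured in human microsomal preparations and is reported in µl/min/mg.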

[7] = Lipophilicity, log D of the compound in 0.01 M sodium phosphate at pH 7.4 after 5 hrs by shake-flask technique; type: physicochemical
[8] = system: A549; test: Cytotoxicity against human A549 cells; type: cell-based
[9] = system: Mycobacterium tuberculosis; test: Cidality activity against Mycobacterium tuberculosis H37Rv ATCC 27294 assessed as log reduction in bacterial numbers at 32 ug/mL up to 28 days; type: functional
Procedure, shortened: (§1)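 Replicating Mtb grown aerobically in Middlebrook 7H9 broth and exposed to a range of compound concentrations up to 32 µg/mL. Bacterial numbers were followed over time as kill kinetics, and the result is expressed as log reduction in bacterial numbers.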

[10] = system: Mycobacterium tuberculosis; test: Cidality activity against Mycobacterium tuberculosis H37Rv ATCC 27294 assessed as log reduction in bacterial numbers up to 28 days; type: functional, organism-based; procedure, shortened: as §1
[11] = system: Haemophilus influenzae; test: Antibacterial activity against Haemophilus influenzae by broth microdilution method; type: functional
[12] = system: Staphylococcus aureus; test: Antibacterial activity against Staphylococcus aureus by broth microdilution method; type: functional
[13] = system: Escherichia coli; test: Antibacterial activity against Escherichia coli by broth microdilution method; type: functional
[14] = system: Streptococcus pneumoniae; test: Antibacterial activity against Streptococcus pneumoniae by broth microdilution method; type: functional

In the case of `COc1cncc(-c2cc(-c3cn4cccc(C(N)=O)c4n3)ccc2F)c1`, the MIC [1] is reported as > 32 µg/mL and the solubility at 24 h [2] is reported as < 1 µM.

In the case of `COc1cncc(-c2cccc(-c3cn4cccc(C(N)=O)c4n3)c2)c1`, the MIC [1] is reported as 0.5 µg/mL, the solubility at 24 h [2] is reported as < 1 µM and the fraction unbound at 5 h [3] is reported as 0.019. It also gave a microsomal CLint [4] of 113 µL/min/mg.

Compound `COc1cncc(-c2cccc(-c3nc4c(C(N)=O)cccc4[nH]3)c2)c1` has an MIC [1] of 4 µg/mL and a solubility at 24 h [2] of 3 µM (≈ 1.03 µg/mL).

With `COc1cncc(-c2cncc(-c3cn4cccc(C(N)=O)c4n3)c2)c1` the MIC [1] was > 32 µg/mL and the solubility at 24 h [2] was 3.5 µM (≈ 1.21 µg/mL).

`CNC(=O)c1cccn2cc(-c3cccc(-c4cncc(OC)c4)c3)nc12` showed an MIC [1] of 2 µg/mL and a solubility at 24 h [2] of 5.5 µM (≈ 1.97 µg/mL).

With `COc1cncc(-c2cccc(-c3cn4ccc(OC)c(C(N)=O)c4n3)c2)c1` the fraction unbound at 5 h [5] was 0.02, the microsomal CLint [6] was 56 µL/min/mg and the MIC [1] was 2 µg/mL. It also gave a logD at 5 h [7] of 2.3, a solubility at 24 h [2] of 40 µM (≈ 15 µg/mL) and a fraction unbound at 5 h [3] of 0.049. The microsomal CLint [4] was 48 µL/min/mg.

`COc1cncc(-c2cccc(-c3nc4c(C(N)=O)cccc4o3)c2)c1` gave an MIC [1] of 2 µg/mL and a solubility at 24 h [2] of 2 µM (≈ 0.691 µg/mL).

For `COc1cncc(-c2cccc(-c3cn4ccnc(C(N)=O)c4n3)c2)c1`, the MIC [1] was 12.5 µM, the solubility at 24 h [2] was 10 µM (≈ 3.45 µg/mL) and the fraction unbound at 5 h [3] was 0.04. For the same compound, the microsomal CLint [4] was 58 µL/min/mg and the IC50 [8] was > 100 µM.

In the case of `CCN(CC)CCNC(=O)c1cccn2cc(-c3cccc(-c4cncc(OC)c4)c3)nc12`, the MIC [1] is reported as 4 µg/mL and the solubility at 24 h [2] is reported as > 2460 µM.

With `NC(=O)c1cccn2cc(-c3cccc(-c4cccc(F)c4)c3)nc12` the MIC [1] was 16 µg/mL and the solubility at 24 h [2] was < 1 µM.

In the case of `COc1cncc(-c2cccc(-c3nc4c(C(N)=O)cccn4n3)c2)c1`, the MIC [1] is reported as 2 µg/mL and the solubility at 24 h [2] is reported as 18 µM (≈ 6.22 µg/mL).

With `COc1cccc(-c2cccc(-c3cn4cccc(C(N)=O)c4n3)c2)c1` the log10cfu [9] was 2, the MIC [1] was 2 µg/mL and the Activity [10] was “Dose-dependent effect”. The solubility at 24 h [2] was < 1 µM.

With `COc1cncc(-c2cc(-c3cn4cccc(C(N)=O)c4n3)ccn2)c1` the MIC [1] was 16 µg/mL and the solubility at 24 h [2] was 22 µM (≈ 7.6 µg/mL).

In the case of `COc1cncc(-c2cccc(-c3cn4cccc(C(=O)N(C)C)c4n3)c2)c1`, the MIC [1] is reported as > 32 µg/mL and the solubility at 24 h [2] is reported as 10 µM (≈ 3.72 µg/mL).

With `COc1ccn2cc(-c3cccc(-c4cncc(OC[C@H]5CCCO5)c4)c3)nc2c1C(N)=O` the MIC [1] was 1 µg/mL and the solubility at 24 h [2] was 120 µM (≈ 53.3 µg/mL).

With `NC(=O)c1nccn2cc(-c3cccc(-c4cncc(OC[C@H]5CCCO5)c4)c3)nc12` the MIC [1] was 6.25 µM, the solubility at 24 h [2] was 40 µM (≈ 16.6 µg/mL) and the IC50 [8] was > 100 µM.

In the case of `COc1ccn2cc(-c3cccc(-c4cncc(O[C@H]5CCOC5)c4)c3)nc2c1C(N)=O`, the MIC [1] is reported as 12.5 µM, the solubility at 24 h [2] is reported as 600 µM (≈ 258 µg/mL) and the IC50 [8] is reported as > 100 µM.

In the case of `NC(=O)c1cccn2cc(-c3cccc(-c4cncc(OCCF)c4)c3)nc12`, the MIC [11] is reported as > 200 µM, the fraction unbound at 5 h [5] is reported as 0.01 and the microsomal CLint [6] is reported as 75 µL/min/mg. For the same compound, the MIC [1] was 0.78 µM, the MIC [12] was > 200 µM and the logD at 5 h [7] was 3.7. The solubility at 24 h [2] was 16 µM (≈ 6.02 µg/mL), the MIC [13] was > 200 µM and the MIC [14] was > 200 µM. For the same compound, the IC50 [8] was > 100 µM.

`CN(C)CCOc1cncc(-c2cccc(-c3cn4cccc(C(N)=O)c4n3)c2)c1` showed a fraction unbound at 5 h [5] of 0.073, a microsomal CLint [6] of 47 µL/min/mg and an MIC [1] of 16 µg/mL. It also gave a solubility at 24 h [2] of 320 µM (≈ 128 µg/mL).

For `NC(=O)c1cccn2cc(-c3cccc(-c4cncc(OC[C@H]5CCCO5)c4)c3)nc12`, the MIC [11] was > 200 µM, the MIC [1] was 0.25 µg/mL and the MIC [12] was > 200 µM. The solubility at 24 h [2] was 5.3 µM (≈ 2.2 µg/mL), the MIC [13] was > 200 µM and the MIC [14] was > 200 µM.

In the case of `NC(=O)c1cccn2cc(-c3cccc(-c4cncc(OCC(F)F)c4)c3)nc12`, the MIC [11] is reported as > 200 µM, the MIC [1] is reported as 3.12 µM and the MIC [12] is reported as > 200 µM. For the same compound, the solubility at 24 h [2] was < 1 µM, the MIC [13] was > 200 µM and the MIC [14] was > 200 µM. For the same compound, the IC50 [8] was > 100 µM.
